Experimental data taken from ChEMBL document CHEMBL1157731, “Novel KCNQ2/Q3 agonists as potential therapeutics for epilepsy and neuropathic pain” (J Med Chem, 2010).
Active and inactive are the calls of the source.

Columns and labels:
[1] = molecular target: Adenosine receptor A2a (Homo sapiens) (UniProt P29274); test: Displacement of [3H]CGS21680 from human recombinant adenosine A2A receptor expressed in HEK293 cells at 10 uM; assay type: cell-based
Rattus norvegicus [2] = test: Antinociceptive activity in formalin-treated Sprague-Dawley rat model assessed as reduction in hind paw flinches at 10 mg/kg, po measured during 11 to 60 mins of phase 2 flinches; assay type: functional; parameters: scale not given: the % may be the effect or the level left
Outline: (§1)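 A small metal band was glued to the right hind paw of male Sprague-Dawley rats 1 h before testing. Compound given po in 0.5% methylcellulose 1 h before the test, then 50 μL of 2.5% formalin injected sc into the dorsal paw. Flinches counted electromagnetically for 60 min; phase II covers 11-60 min post-injection.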

[3] = Binding affinity to Calcium channel diltiazem site at 10 uM by displacement assay
[4] = molecular target: Histamine H1 receptor (Homo sapiens) (UniProt P35367); test: Displacement of radioligand from histamine H1 receptor at 10 uM
Histamine H1 receptor (Homo sapiens), sequence (P35367 whole entry): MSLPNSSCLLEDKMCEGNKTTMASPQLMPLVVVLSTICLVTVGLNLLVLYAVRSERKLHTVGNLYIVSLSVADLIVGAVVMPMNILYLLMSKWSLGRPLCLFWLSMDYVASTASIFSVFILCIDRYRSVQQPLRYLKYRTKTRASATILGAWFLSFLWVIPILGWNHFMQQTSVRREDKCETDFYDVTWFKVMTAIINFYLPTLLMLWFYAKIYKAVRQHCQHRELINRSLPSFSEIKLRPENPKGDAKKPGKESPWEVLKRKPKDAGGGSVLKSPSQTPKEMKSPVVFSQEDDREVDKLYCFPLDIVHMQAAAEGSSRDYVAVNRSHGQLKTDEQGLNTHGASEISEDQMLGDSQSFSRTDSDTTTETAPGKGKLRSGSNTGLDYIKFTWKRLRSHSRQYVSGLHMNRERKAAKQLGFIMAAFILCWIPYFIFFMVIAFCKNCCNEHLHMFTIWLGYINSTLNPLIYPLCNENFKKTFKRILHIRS

[5] = molecular target: Cannabinoid receptor 1 (Homo sapiens) (UniProt P21554); test: Displacement of [3H]CP-55940 from human recombinant CB1 receptor expressed in CHO cells at 10 uM; assay type: cell-based
Cannabinoid receptor 1 (Homo sapiens), sequence (P21554 whole entry): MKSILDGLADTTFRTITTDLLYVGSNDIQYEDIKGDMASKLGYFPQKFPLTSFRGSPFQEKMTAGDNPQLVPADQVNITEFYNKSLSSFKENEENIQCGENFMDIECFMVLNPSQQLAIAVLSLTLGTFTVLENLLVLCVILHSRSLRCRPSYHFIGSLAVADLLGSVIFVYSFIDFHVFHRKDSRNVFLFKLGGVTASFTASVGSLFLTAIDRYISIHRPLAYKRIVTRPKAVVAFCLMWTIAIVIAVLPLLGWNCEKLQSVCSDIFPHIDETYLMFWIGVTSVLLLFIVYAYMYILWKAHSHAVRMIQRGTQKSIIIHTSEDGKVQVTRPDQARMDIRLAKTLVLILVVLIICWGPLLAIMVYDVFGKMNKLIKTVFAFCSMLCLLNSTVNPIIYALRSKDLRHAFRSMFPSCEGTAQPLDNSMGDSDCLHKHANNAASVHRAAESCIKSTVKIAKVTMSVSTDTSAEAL

Rattus norvegicus [6] = test: Analgesic activity in Sprague-Dawley rat assessed as reduction of spinal nerve ligation-induced allodynia score at 10 mg/kg, po; assay type: functional; parameters: scale not given: the % may be the effect or the level left
Outline: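 Male Sprague-Dawley rats; L5 spinal nerve tightly ligated with 4.0 silk distal to the DRG under halothane, then 2-3 weeks recovery. Dosed po in 0.5% methylcellulose. Von Frey tactile withdrawal thresholds measured on a wire mesh floor, top threshold 15 g. Baseline taken just before dosing; testing at 1 and 2 h post-dose.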

[7] = Binding affinity to sodium channel site 2 at 10 uM by displacement assay
Rattus norvegicus [8] = test: Analgesic activity in po dosed Sprague-Dawley rat assessed as reduction of spinal nerve ligation-induced allodynia score; assay type: functional
Outline: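 L5 spinal nerve tightly ligated distal to the DRG under halothane in male Sprague-Dawley rats, followed by 2-3 weeks of recovery. Von Frey withdrawal thresholds taken on a wire-mesh floor (top threshold 15 g), with baseline measured before dosing. Compound given po in 0.5% methylcellulose; testing at 1 and 2 h post-dose.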

[9] = Displacement of radioligand from GABAB receptor at 10 uM
[10] = molecular target: Beta-1 adrenergic receptor (Homo sapiens) (UniProt P08588); test: Displacement of [3H](-)CGP12177 from human recombinant beta 1 adrenergic receptor expressed in HEK293 cells at 10 uM; assay type: cell-based
Beta-1 adrenergic receptor (Homo sapiens), sequence (P08588 whole entry, looked up): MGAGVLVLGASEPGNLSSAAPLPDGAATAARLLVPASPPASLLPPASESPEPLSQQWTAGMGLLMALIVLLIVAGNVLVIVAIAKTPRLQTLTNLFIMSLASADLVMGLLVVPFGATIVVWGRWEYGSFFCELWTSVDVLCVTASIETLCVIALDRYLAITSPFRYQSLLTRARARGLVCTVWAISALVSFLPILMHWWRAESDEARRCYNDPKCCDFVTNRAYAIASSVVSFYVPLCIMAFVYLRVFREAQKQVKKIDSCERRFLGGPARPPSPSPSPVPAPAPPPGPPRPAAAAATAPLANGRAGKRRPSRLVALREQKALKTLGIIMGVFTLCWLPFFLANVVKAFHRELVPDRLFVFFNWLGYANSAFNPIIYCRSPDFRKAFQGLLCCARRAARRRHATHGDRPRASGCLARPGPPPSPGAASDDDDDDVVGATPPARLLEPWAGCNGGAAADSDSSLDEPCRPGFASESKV

[11] = Binding affinity to voltage-dependent N-type calcium channel at 10 uM by displacement assay
[12] = molecular target: Kappa-type opioid receptor (Rattus norvegicus) (UniProt P34975); test: Displacement of [3H]U69593 from rat recombinant kappa opioid receptor expressed in CHO cells at 30 uM; assay type: cell-based
Kappa-type opioid receptor (Rattus norvegicus), sequence (P34975 whole entry): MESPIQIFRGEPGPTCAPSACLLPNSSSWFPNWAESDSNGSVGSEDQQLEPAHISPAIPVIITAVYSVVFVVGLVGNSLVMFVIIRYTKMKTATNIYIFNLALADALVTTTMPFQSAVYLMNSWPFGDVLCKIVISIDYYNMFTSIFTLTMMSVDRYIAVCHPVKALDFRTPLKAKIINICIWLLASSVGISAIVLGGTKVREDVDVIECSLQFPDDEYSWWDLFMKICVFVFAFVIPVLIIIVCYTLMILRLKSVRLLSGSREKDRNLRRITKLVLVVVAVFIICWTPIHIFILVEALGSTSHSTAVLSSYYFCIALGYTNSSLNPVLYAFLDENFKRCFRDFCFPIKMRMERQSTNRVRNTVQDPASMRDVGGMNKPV

[13] = molecular target: T1, Type-1 angiotensin II receptor (Homo sapiens) (UniProt P30556); test: Displacement of [125I][Sar1,Ile8]-AT2 from human recombinant AT1 angiotensin receptor expressed in HEK293 cells at 10 uM; assay type: cell-based
T1 sequence (whole entry): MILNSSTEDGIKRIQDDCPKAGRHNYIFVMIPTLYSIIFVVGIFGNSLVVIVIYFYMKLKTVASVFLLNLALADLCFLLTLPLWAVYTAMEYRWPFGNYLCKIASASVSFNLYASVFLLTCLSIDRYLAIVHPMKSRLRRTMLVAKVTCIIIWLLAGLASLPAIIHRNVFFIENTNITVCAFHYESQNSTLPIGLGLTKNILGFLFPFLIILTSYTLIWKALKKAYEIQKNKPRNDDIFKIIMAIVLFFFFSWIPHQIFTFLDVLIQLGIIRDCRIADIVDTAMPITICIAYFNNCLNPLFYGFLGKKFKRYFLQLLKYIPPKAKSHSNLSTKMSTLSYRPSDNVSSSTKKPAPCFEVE

[14] = Displacement of radioligand from NMDA receptor at 10 uM
Rattus norvegicus [15] = species on record: Rattus norvegicus; test: Displacement of [125I]peptide YY from neuropeptide Y receptor in rat cerebral cortex at 10 uM; assay type: tissue-based
Mus musculus [16] = test: Anticonvulsant activity against maximal electroshock-induced seizures in CD1 mouse model at 20 mg/kg, po treated 30 mins before electroshock application; assay type: functional, organism-based; parameters: dose 20 mg/kg
Outline: (§2)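 Male CD-1 mice dosed po (10 mL/kg in 5% DMSO/95% of 0.5% HPMC/1% Tween 80) 30 min before corneal electroshock at 50 mA for 0.2 s, with 1% proparacaine in each eye. Latency to hindlimb extension recorded to 0.1 s. No extension within 6 s scored as protected (latency 6 s). Reported as protected/tested (8 per group), or EC50 derived from latency scores.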

[17] = molecular target: Kappa-type opioid receptor (Rattus norvegicus) (UniProt P34975); test: Displacement of [3H]U69593 from rat recombinant kappa opioid receptor expressed in CHO cells at 10 uM; assay type: cell-based
[18] = molecular target: Mu-type opioid receptor (Homo sapiens) (UniProt P35372); test: Displacement of [3H]diprenorphine from human recombinant mu opioid receptor expressed in HEK293 cells at 10 uM; assay type: cell-based
Mu-type opioid receptor (Homo sapiens), sequence (P35372 whole entry): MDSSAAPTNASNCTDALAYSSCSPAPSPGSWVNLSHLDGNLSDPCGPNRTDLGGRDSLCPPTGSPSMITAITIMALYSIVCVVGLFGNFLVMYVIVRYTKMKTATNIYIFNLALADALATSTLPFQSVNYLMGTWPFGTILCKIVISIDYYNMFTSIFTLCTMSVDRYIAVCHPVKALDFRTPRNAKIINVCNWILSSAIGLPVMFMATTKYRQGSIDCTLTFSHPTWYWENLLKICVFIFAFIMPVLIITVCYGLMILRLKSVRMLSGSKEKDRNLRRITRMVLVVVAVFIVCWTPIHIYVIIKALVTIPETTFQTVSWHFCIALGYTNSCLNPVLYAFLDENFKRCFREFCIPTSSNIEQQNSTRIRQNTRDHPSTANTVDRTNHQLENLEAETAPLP

[19] = molecular target: Cannabinoid receptor 2 (Homo sapiens) (UniProt P34972); test: Displacement of [3H]WIN-55212-2 from human recombinant CB2 receptor expressed in CHO cells at 10 uM; assay type: cell-based
Cannabinoid receptor 2 (Homo sapiens), sequence (P34972 whole entry): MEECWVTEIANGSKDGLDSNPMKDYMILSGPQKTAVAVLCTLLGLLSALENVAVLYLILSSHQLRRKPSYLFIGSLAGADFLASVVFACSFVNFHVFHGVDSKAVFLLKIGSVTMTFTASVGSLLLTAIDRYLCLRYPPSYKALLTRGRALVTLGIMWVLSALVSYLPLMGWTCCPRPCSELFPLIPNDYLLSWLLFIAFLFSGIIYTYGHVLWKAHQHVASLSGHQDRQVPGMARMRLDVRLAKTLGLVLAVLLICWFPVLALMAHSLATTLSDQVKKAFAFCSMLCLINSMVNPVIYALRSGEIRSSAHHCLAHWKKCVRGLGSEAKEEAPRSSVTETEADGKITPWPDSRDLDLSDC

[20] = Binding affinity to Calcium channel DHP site at 10 uM by displacement assay
[21] = molecular target: Delta-type opioid receptor (Homo sapiens) (UniProt P41143); test: Displacement of [3H]DADLE from human recombinant delta opioid receptor expressed in CHO cells at 10 uM; assay type: cell-based
Delta-type opioid receptor (Homo sapiens), sequence (P41143 whole entry): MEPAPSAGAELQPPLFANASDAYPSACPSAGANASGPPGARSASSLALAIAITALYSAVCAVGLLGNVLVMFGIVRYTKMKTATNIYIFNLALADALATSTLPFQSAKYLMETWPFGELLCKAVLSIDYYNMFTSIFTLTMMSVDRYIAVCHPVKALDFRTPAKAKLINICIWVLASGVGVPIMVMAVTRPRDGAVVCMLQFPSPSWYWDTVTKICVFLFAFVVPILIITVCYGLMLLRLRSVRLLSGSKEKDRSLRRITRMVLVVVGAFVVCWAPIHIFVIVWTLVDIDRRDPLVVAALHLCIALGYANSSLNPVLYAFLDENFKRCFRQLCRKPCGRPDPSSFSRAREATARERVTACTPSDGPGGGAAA

Rattus norvegicus [22] = test: Antinociceptive activity in formalin-treated Sprague-Dawley rat model assessed as reduction in hind paw flinches at 17 mg/kg, po measured during 11 to 60 mins of phase 2 flinches; assay type: functional; parameters: scale not given: the % may be the effect or the level left
Outline: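 Male Sprague-Dawley rats dosed po in 0.5% methylcellulose 1 h before assay. A 0.5 g metal band was glued to the right hind paw 1 h beforehand. 2.5% formalin (50 μL) was injected sc into the dorsal right hind paw. An electromagnetic detector counted flinches for 60 min; phase II is 11-60 min post-injection.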

Mus musculus [23] = test: Anticonvulsant activity against maximal electroshock-induced seizures in CD1 mouse model at 10 mg/kg, po treated 30 mins before electroshock application; assay type: functional, organism-based; parameters: dose 10 mg/kg; outline: as §2
Rattus norvegicus [24] = test: Antinociceptive activity in formalin-treated Sprague-Dawley rat model assessed as reduction in hind paw flinches at 34 mg/kg, po measured during 11 to 60 mins of phase 2 flinches; assay type: functional; parameters: scale not given: the % may be the effect or the level left; outline: as §1

Adenosine receptor A2a (Homo sapiens), sequence (P29274 whole entry): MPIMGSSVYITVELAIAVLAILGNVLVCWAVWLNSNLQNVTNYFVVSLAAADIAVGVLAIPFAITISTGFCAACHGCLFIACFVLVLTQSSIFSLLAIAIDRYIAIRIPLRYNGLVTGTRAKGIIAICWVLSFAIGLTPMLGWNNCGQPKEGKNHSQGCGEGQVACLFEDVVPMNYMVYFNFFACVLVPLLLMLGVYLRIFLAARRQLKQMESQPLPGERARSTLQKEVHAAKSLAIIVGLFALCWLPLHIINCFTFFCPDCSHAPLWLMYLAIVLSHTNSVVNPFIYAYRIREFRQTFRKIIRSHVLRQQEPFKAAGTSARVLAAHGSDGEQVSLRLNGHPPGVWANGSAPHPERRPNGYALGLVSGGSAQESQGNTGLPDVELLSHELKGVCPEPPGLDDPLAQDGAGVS

Row | Structure (SMILES) | Activity [1] | Activity [4] | ED50 (Rattus norvegicus [8]) | Activity [9] | Activity [10] | Activity [13] | Activity [14] | Activity (Rattus norvegicus [15]) | Activity (Mus musculus [16]) | further results
1 | CC(C)OC(=O)N/N=c1\sc2cc(OC(F)(F)F)ccc2n1C | 10% | 0% | 16.2 mg/kg | 0% | 11% | 14% | 0% | 0% | Active | Activity (Rattus norvegicus [2]): 47%; Activity [3]: 0%; Activity [5]: 19%; Activity (Rattus norvegicus [6]): 100%; Activity [7]: 35%; Activity [11]: 0%; Activity [12]: 0%; Activity [17]: 15%; Activity [18]: 0%; Activity [19]: 0%; Activity [20]: 0%; Activity [21]: 10%
2 | Cn1/c(=N/NC(=O)CC(C)(C)C)sc2cc(OC(F)(F)F)ccc21 | 0% | 22% | 20 mg/kg | 16% | 0% | 0% | 0% | 0% |  | Activity (Rattus norvegicus [22]): 55%; Activity (Mus musculus [23]): Active
3 | Cn1/c(=N/NC(=O)CC2CCCC2)sc2cc(OC(F)(F)F)ccc21 | 12% | 0% |  | 12% | 0% | 18% | 0% | 33% | Active | Activity (Rattus norvegicus [24]): 28%
